Assay results from ChEMBL document CHEMBL4680269, “N-benzylpiperidinol derivatives as novel USP7 inhibitors: Structure-activity relationships and X-ray crystallographic studies” (Eur J Med Chem, 2020).
pIC50: −log10 of the molar value. Active and inactive are the calls of the source. The calls are words filed in the database; no cut-off is given here.

Key:
[1] = molecular target: Ubiquitin carboxyl-terminal hydrolase isozyme L1 (Homo sapiens) (UniProt P09936); assay: Inhibition of UCH-L1 (unknown origin) at 20 uM
Ubiquitin carboxyl-terminal hydrolase isozyme L1 (Homo sapiens), sequence (P09936 whole entry, looked up): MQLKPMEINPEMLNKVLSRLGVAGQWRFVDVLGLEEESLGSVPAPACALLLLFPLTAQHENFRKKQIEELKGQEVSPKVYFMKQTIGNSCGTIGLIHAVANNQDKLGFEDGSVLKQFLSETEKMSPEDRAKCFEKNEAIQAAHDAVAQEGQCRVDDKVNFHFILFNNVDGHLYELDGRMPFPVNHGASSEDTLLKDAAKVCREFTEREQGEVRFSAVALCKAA

[2] = molecular target: T1, Ubiquitin carboxyl-terminal hydrolase isozyme L5 (Homo sapiens) (UniProt Q9Y5K5); assay: Inhibition of UCH-L5 (unknown origin) at 20 uM
T1 sequence (whole entry): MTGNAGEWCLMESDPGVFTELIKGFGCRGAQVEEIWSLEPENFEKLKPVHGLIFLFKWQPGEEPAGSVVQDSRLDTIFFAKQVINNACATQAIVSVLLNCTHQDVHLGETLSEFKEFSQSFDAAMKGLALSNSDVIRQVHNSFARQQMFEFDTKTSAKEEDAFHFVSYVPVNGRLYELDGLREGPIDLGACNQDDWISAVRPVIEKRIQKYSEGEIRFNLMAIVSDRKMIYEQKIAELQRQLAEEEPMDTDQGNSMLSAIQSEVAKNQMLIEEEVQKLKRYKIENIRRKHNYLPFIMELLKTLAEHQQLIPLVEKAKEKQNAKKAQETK

[3] = molecular target: Ubiquitin carboxyl-terminal hydrolase 11 (Homo sapiens) (UniProt P51784); assay: Inhibition of USP11 (unknown origin) at 20 uM
Ubiquitin carboxyl-terminal hydrolase 11 (Homo sapiens), sequence (P51784 whole entry): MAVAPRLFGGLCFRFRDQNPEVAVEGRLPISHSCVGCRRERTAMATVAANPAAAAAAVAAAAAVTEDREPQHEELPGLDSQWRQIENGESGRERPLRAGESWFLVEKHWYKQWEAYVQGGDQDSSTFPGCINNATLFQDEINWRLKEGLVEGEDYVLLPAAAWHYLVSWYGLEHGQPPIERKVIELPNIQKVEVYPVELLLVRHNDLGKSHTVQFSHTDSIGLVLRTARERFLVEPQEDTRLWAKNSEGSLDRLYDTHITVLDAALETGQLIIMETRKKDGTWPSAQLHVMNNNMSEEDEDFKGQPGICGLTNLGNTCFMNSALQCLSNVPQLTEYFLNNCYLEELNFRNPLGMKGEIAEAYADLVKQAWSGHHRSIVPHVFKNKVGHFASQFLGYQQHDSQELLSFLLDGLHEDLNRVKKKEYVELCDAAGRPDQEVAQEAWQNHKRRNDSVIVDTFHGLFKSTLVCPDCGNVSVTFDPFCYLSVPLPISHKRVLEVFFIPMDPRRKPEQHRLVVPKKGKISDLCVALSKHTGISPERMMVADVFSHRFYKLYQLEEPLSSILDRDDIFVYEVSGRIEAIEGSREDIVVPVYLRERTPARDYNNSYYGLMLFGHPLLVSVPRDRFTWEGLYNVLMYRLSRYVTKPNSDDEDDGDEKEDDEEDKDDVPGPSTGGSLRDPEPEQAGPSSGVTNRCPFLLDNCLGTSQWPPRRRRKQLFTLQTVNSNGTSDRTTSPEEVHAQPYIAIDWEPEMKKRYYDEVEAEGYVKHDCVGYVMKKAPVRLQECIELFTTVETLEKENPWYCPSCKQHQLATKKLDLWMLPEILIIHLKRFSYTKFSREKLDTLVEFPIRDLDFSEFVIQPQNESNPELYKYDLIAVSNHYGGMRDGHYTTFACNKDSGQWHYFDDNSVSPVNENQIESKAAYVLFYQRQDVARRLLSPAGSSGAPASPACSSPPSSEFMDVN

[4] = molecular target: T2, Ubiquitin carboxyl-terminal hydrolase 2 (Homo sapiens) (UniProt O75604); assay: Inhibition of USP2 (unknown origin) at 20 uM
T2 sequence (whole entry): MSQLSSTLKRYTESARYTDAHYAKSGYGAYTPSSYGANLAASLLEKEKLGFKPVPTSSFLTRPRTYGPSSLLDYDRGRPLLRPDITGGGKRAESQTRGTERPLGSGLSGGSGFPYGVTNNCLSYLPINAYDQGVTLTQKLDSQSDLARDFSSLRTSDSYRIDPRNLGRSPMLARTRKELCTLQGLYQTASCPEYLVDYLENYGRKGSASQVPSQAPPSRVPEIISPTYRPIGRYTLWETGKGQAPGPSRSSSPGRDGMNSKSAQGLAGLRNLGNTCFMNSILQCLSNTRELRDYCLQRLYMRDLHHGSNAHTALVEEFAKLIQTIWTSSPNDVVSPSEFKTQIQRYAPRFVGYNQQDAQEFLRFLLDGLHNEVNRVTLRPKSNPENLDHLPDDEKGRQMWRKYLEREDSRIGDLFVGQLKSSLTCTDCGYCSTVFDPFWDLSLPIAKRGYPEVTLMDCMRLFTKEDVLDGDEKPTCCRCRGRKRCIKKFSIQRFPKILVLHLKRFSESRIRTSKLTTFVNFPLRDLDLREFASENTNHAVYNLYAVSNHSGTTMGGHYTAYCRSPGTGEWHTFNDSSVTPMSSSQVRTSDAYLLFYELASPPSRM

[5] = molecular target: T3, Ubiquitin carboxyl-terminal hydrolase 25 (Homo sapiens) (UniProt Q9UHP3); assay: Inhibition of USP25 (unknown origin) at 20 uM
T3 sequence (whole entry): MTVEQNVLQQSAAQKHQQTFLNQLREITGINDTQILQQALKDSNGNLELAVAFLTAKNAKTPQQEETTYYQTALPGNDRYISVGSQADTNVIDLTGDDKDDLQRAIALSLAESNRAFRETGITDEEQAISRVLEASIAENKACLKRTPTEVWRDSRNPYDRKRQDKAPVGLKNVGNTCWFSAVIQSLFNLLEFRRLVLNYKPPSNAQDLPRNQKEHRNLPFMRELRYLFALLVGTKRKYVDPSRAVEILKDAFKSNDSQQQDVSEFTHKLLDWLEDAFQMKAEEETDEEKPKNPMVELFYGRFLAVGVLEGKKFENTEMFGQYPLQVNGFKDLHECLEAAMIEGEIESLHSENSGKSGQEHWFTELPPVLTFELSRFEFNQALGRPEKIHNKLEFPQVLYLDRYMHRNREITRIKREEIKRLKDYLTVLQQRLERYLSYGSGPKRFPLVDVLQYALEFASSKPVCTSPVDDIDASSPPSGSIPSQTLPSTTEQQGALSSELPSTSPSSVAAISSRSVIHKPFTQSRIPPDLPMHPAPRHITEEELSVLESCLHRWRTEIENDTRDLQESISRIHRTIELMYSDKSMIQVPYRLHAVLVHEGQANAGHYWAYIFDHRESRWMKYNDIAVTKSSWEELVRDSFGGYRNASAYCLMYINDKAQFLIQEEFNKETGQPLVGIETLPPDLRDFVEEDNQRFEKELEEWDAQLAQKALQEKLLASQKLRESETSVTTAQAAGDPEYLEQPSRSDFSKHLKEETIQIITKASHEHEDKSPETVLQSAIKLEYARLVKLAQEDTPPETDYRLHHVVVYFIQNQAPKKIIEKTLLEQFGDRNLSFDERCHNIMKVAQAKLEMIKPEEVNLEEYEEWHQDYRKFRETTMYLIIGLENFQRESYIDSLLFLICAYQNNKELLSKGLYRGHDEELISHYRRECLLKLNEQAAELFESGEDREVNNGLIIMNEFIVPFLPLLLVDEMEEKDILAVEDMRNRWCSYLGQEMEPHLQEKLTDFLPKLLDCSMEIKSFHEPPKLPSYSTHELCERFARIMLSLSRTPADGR

[6] = molecular target: T4, Ubiquitin carboxyl-terminal hydrolase 28 (Homo sapiens) (UniProt Q96RU2); assay: Inhibition of USP28 (unknown origin) at 20 uM
T4 sequence (whole entry): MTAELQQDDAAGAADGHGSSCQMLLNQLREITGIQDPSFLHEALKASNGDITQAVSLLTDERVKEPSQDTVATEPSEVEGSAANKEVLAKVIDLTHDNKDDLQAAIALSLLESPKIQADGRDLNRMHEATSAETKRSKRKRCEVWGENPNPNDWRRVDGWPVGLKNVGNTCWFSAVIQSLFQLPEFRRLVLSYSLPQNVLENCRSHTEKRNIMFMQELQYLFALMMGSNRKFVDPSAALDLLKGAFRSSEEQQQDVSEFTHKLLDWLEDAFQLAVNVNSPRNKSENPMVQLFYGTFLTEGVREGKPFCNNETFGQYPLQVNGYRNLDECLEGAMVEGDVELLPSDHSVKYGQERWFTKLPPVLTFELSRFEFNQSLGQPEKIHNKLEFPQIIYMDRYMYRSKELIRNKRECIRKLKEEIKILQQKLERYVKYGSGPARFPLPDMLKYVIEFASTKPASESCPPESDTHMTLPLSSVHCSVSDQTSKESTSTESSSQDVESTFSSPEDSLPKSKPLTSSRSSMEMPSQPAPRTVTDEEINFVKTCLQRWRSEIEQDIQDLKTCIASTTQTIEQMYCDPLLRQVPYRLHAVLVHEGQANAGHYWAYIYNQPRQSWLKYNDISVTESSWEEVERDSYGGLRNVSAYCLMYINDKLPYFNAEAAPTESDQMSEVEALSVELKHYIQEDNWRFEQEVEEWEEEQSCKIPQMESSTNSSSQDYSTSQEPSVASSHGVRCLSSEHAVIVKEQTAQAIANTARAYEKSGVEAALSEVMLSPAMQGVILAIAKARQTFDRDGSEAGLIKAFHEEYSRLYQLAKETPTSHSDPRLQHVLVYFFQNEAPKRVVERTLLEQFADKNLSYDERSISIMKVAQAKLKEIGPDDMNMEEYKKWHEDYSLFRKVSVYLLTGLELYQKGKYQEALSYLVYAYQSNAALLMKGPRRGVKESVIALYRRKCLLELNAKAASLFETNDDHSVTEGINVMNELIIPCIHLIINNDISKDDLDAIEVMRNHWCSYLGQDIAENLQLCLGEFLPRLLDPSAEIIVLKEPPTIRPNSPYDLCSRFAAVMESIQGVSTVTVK

[7] = tested on: LNCaP; assay: Antiproliferative activity against human LNCaP cells assessed as reduction in cell viability incubated for 6 days by cell-titer glo assay; format: functional, cell-based; settings: 144 h
In short: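 LNCaP seeded at 2500 cells/well in 96-well plates, treated 24 h later with a range of compound concentrations for 6 days. Viability by CellTiter-Glo; IC50 from curve fitting.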

[8] = tested on: RS4-11; assay: Antiproliferative activity against human RS4-11 cells assessed as reduction in cell viability incubated for 3 days by cell-titer glo assay; format: functional, cell-based; settings: RS4-11, 72 h
In short: (§1)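 Cells seeded in 96-well plates (RS4;11 5000 cells/well; HCT-116, Huh7, K562, NB4 2000 cells/well), dosed after 24 h with a range of compound concentrations for 3 days. Viability read by CellTiter-Glo luminescence; IC50 from curve fitting.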

[9] = tested on: HCT-116; assay: Antiproliferative activity against human HCT-116 cells assessed as reduction in cell viability incubated for 3 days by cell-titer glo assay; format: functional, cell-based; settings: HCT-116, 72 h; in short: as §1
[10] = tested on: NB-4; assay: Antiproliferative activity against human NB-4 cells assessed as reduction in cell viability incubated for 3 days by cell-titer glo assay; format: functional, cell-based; settings: NB-4, 72 h; in short: as §1
[11] = Antiproliferative activity against human K562 cells assessed as reduction in cell viability incubated for 3 days by cell-titer glo assay; format: functional, cell-based; settings: K562, 72 h; in short: as §1
[12] = tested on: Huh-7; assay: Antiproliferative activity against human HuH-7 cells assessed as reduction in cell viability incubated for 3 days by cell-titer glo assay; format: functional, cell-based; settings: Huh-7, 72 h; in short: as §1

- inhibition [1]: inactive
- inhibition [2]: inactive
- inhibition [3]: inactive
- inhibition [4]: inactive
- inhibition [5]: inactive
- inhibition [6]: inactive
- pIC50 [7]: 7.70
- pIC50 [8]: 8.16
- pIC50 [9]: < 4.30
- pIC50 [12]: 4.97
SMILES: C[C@H](CC(=O)N1CCC(O)(Cn2cnc3c(-c4ccc(CN)cc4)n(C)nc3c2=O)CC1)c1ccccc1
- pIC50 [10]: < 4.30
- pIC50 [11]: 4.62
